Assay outcomes deposited in PubChem by several laboratories.
b-catenin transl – beta-catenin nuclear translocation modulation. HeLa beta-catenin nuclear translocation, immunofluorescence imaging. hit rate 0.3% among 190,000. nuclear translocation activity, % at 5 µM;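 active means nuclear translocation activity above 50% at 5 µM, with a well cell count of 50 or more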;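 further: per-cell ratio of nuclear to cytoplasmic median beta-catenin stain intensity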
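Test system: human HeLa cells, native beta-catenin. Compound dosing: 5 µM primary single dose, 0.1% DMSO, 0.02–20 µM confirmation series. Incubation: compound exposure 24 h at 37°C. Detection: beta-catenin immunostaining with DAPI counterstain, 20x imaging, 6 fields/well. Read-out basis: Nuclear/cytoplasmic beta-catenin signal ratio, % activation.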
Ba/F3 V617F tox – lowers viability of Ba/F3 cells expressing EpoR and JAK2V617F. inhibition, % at 5.6 µM. hit rate 1.1% among 220,000. ATP luminescence;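 active means inhibition above the campaign mean plus 3 SD over all tested compounds, cut at about 24% in these data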;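 further: cytokine-independent growth of Ba/F3 cells driven by EpoR plus mutant JAK2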
KLF5 inh – suppresses KLF5 promoter-driven expression. DLD-1 KLF5 promoter-luciferase reporter, luminescence. inhibition, % at 5 µM. hit rate 0.23% among 290,000. AID 1700;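 active means inhibition above a per-plate limit of that plate's mean compound inhibition plus 3 SD, cut at about 60% in these data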;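 further: higher means less KLF5 promoter-driven luciferase light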
MT stabilize HCS – microtubule stabilizers in HeLa cells; HeLa tubulin immunostaining HCS, 24 h; share of cells brighter than vehicle mean+2SD; % tubulin-high responders, % at 10 µM; hit rate 0.83% among 200,000;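 active means plate Z-score above 3 for both tubulin-high and condensed-nucleus cell shares, with cell loss under 80%, at 10 µM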;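 further: anti alpha tubulin signal scored within the nucleus-defined area of each cell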
IEC-6 cytotox – kills IEC-6 intestinal cells in KLF5 counter-screen | AID 1825 | IEC-6 cytotoxicity, luminescence viability | hit rate 0.78% among 290,000 | inhibition, % at 5 µM; in the data active means inhibition above about 22%
BaF3 tox – counter-screen for JAK2V617F inhibitors: parental Ba/F3 viability inhibitors; CellTiter-Glo ATP luminescence; inhibition, % at 5.6 µM; hit rate 1.1% among 220,000; AID 1486;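 active means inhibition above a per-campaign cutoff, the mean inhibition of all tested compounds plus 3 SD, cut at about 27% in these data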
Each line names hits and unclear results; the compound was inactive in the other large screens. Rows were chosen to be rich in hits. Some 2.1% of all compounds tested hit in one or more screens of this group.

O=C1C(Cl)=C(NC(=O)c2ccccc2)C(=O)C(Cl)=C1NC(=O)c1ccccc1	IEC-6 cytotox 100 (no result: b-catenin transl, Ba/F3 V617F tox, MT stabilize HCS, BaF3 tox)
O=C(N/N=C/c1ccc2c(c1)OCO2)c1sc2cc(Cl)ccc2c1Cl	MT stabilize HCS 19
COc1ccc(N2C(N)=NC(N)=NC23CCCC3)cc1	Ba/F3 V617F tox 57, BaF3 tox 64
COc1cccc(-c2cc(=O)c3cc(NC(=O)c4ccc(Cl)cc4)ccc3[nH]2)c1	MT stabilize HCS 26
CC(/C=N/NC(=O)c1cc(-c2ccc(Cl)cc2)nc2ccccc12)=C\c1ccco1	b-catenin transl 235
COc1ccccc1NC(=S)NC(NC(=O)CC(C)C)C(Cl)(Cl)Cl (centres undefined)	none
O=C(NCCCN1CCOCC1)c1ccc(CSc2ccc(Cl)cc2)cc1	none
O=C(c1ccccc1)N1CCC(c2nc(-c3ccc(S(=O)(=O)NCC4CCCO4)cc3)no2)CC1 (centres undefined)	none
CC(=O)C1=C(O)C(=O)N(Cc2ccccc2)C1c1ccccc1F (centres undefined)	BaF3 tox 37
Cc1ccc(N2C(N)=NC(N)=NC2(C)C)c(C)c1	Ba/F3 V617F tox 87, BaF3 tox 100
COc1ccc(-c2c[n+](CC(=O)OC3CC(C)CCC3C(C)C)c3n2CCC3)cc1 (centres undefined)	Ba/F3 V617F tox 99, BaF3 tox 82
COc1ccc(OCC(=O)Nc2ccc(N3CCN(C(=O)c4ccco4)CC3)cc2)cc1	BaF3 tox 90
COc1cc(/C=C2\SC(=S)N(Nc3ccccc3)C2=O)ccc1O	none
N#CC1=C(SCC(=O)Nc2ccccc2)NC(=O)CC1c1ccco1 (centres undefined)	MT stabilize HCS 50.0 (no result: b-catenin transl)
CC(C)CC(=O)C1=C(O)C(=O)N(Cc2ccccc2)C1c1ccccc1 (centres undefined)	none (no result: b-catenin transl, Ba/F3 V617F tox, MT stabilize HCS, BaF3 tox)
FC(F)(F)c1ccc2c(c1)n(Cc1ccccc1)c1[n+]2CCCCC1	BaF3 tox 34.5
Cc1nccn1CC(=O)N/N=C/c1cccs1	none (no result: MT stabilize HCS)
CN(C)c1ccc(/C=C/c2ccc3ccccc3n2)cc1	KLF5 inh 104.5 (no result: MT stabilize HCS)
NSc1nc(N)c2nc(-c3ccccc3)c(-c3ccccc3)nc2n1	none
O=C(N/N=C/c1c[nH]c2ccccc12)c1cc(-c2ccc(-c3ccccc3)cc2)n[nH]1	none
O=C(NC1CCCCC1)C(c1cccnc1)N(C(=O)CCl)c1cccc(Cl)c1 (centres undefined)	MT stabilize HCS 14
Cc1cccc(NC(=O)c2cccc3c2-c2ccccc2C3=O)n1	none
CCOC(=O)C(C)Oc1cccc2c(=O)n(CC(=O)NCc3ccc4c(c3)OCO4)ccc12 (centres undefined)	b-catenin transl 73, Ba/F3 V617F tox 59, MT stabilize HCS 16, BaF3 tox 42
Cc1cccc(C)c1NC(=O)NCc1ccco1	none (no result: MT stabilize HCS)
O=C1CC(c2ccccc2)CC2=C1C=Nc1ccccc1N2 (centres undefined)	MT stabilize HCS 21
Cn1c(=O)c2c(nc(NCc3ccccc3)n2Cc2ccc(F)cc2)n(C)c1=O	none
Cc1ccc(S(=O)(=O)Nc2ccccc2C(=O)N2CCOCC2)cc1	none (no result: b-catenin transl, Ba/F3 V617F tox, MT stabilize HCS, BaF3 tox)
COc1ccc(OC)c(Nc2nc3nonc3nc2N2CCCC(C)C2)c1 (centres undefined)	none
Cc1nc2ccccc2c2oc(C(=O)NCCCN3CCCC(C)C3)cc12 (centres undefined)	none (no result: b-catenin transl, Ba/F3 V617F tox, MT stabilize HCS, BaF3 tox)
CCCCOc1ccccc1C1CC(=O)NC2=C1C(=O)CCC2 (centres undefined)	b-catenin transl 109, Ba/F3 V617F tox 82, MT stabilize HCS 48, IEC-6 cytotox 84, BaF3 tox 83
Cc1cnc(C(=O)OCC(=O)NC(C)C)cn1	BaF3 tox 51
CCn1c(=NC(=O)c2ccc(S(=O)(=O)N3CCOCC3)cc2)sc2cccc(OC)c21	Ba/F3 V617F tox 35, BaF3 tox 42 (no result: b-catenin transl)
COc1ccc(C(=O)N2CCOC2CNC(=O)C(=O)NCc2ccc(Cl)cc2)cc1 (centres undefined)	BaF3 tox 63
CC[n+]1ccc(C)c2cc(SC(F)(F)F)ccc21	BaF3 tox 35 (no result: b-catenin transl)
Cc1ccc(S(=O)(=O)N2CCCCC2C(=O)N(C)c2ccccc2)cc1 (centres undefined)	none (no result: b-catenin transl, Ba/F3 V617F tox, MT stabilize HCS, BaF3 tox)
CC(=O)N(C1=C(N2CCOCC2)C(=O)c2ccccc2C1=O)c1ccc(C(=O)O)cc1	none (no result: MT stabilize HCS)
CCCC(=O)Nc1cccc(C(=O)Nc2ccccc2OCC)c1	none
COc1ccccc1C(=O)NC(=S)/C=C1/N(C)c2ccccc2C1(C)C	Ba/F3 V617F tox 37, BaF3 tox 37 (no result: b-catenin transl)
Cc1cccc(C(=O)Nc2nc(C)c(C(=O)Nc3ccc4c(c3)CCC4)s2)c1	MT stabilize HCS 43 (no result: b-catenin transl)
COc1ccc(NC(=O)NNC(=O)c2cc3occc3n2C)c(OC)c1	none (no result: b-catenin transl, Ba/F3 V617F tox, MT stabilize HCS, BaF3 tox)
CC(=O)c1c(C)[nH]c(C(=O)N2CCN(c3cc(Cl)ccc3C)CC2)c1C	MT stabilize HCS 52.7 (no result: b-catenin transl)
CCC(C)(C)c1ccc(OCCCC[n+]2cccc(C)c2)c(C(C)(C)CC)c1	Ba/F3 V617F tox 101, BaF3 tox 87 (no result: b-catenin transl)
O=C(COc1ccc(Cl)cc1Cl)NCc1ccco1	none
COc1ccc(S(=O)(=O)N2c3cc(Cl)ccc3Oc3nc4ccccc4nc32)cc1	none
Cc1c(NC(=O)CSc2nnc3c4ccccc4n(CCc4ccccc4)c3n2)c(=O)n(-c2ccccc2)n1C	IEC-6 cytotox 59.8
Fc1ccccc1NC(=S)NCCc1ccccc1	none
Oc1ccc(-c2csc(-c3cccnc3)n2)cc1O	Ba/F3 V617F tox 41, BaF3 tox 37 (no result: MT stabilize HCS)
CC(=O)Nc1ccc(SC[C@H](c2ccccc2)N2CCN(CCc3ccccc3)CCC2=O)cc1	none (no result: Ba/F3 V617F tox, KLF5 inh, MT stabilize HCS, IEC-6 cytotox, BaF3 tox)
O=C(OCn1ncc(Br)c(Br)c1=O)c1c(F)cccc1F	Ba/F3 V617F tox 74, BaF3 tox 67
COC(=O)c1c(C)[nH]c(-c2csc(N)n2)c1C	MT stabilize HCS 13, BaF3 tox 51
N#CC1=C(SCC(=O)NCc2ccccc2)NC(=O)CC1c1ccco1 (centres undefined)	none
CC(=O)Nc1ccccc1NC(=O)C(F)(F)F	none
COc1ccc(S(=O)(=O)Nc2ccc(O)c(Sc3ncn[nH]3)c2)cc1	none
COc1cc(NC(=O)COc2ccc(Cl)cc2)ccc1-c1cc2ccccc2oc1=O	MT stabilize HCS 24
CC1CCC(C(C)C)C(OC(=O)C[n+]2cccc(C(N)=O)c2)C1 (centres undefined)	none
CN1/C(=C\C(=S)Nc2ccccc2)C(C)(C)c2ccccc21	Ba/F3 V617F tox 43, BaF3 tox 46
COCCn1c(=NC(=O)CSCC(=O)N2CCOCC2)sc2ccccc21	none (no result: b-catenin transl, Ba/F3 V617F tox, MT stabilize HCS, BaF3 tox)
COc1cc(OC)cc(C(=O)N[C@H](C(=O)OCC(=O)NC(=O)c2cccn2C)C(C)C)c1	none
Nc1cc(Cl)ccc1N1CCCCCC1	Ba/F3 V617F tox 42, BaF3 tox 56
COC(=O)c1ccc(Cn2nnc3c(=O)[nH]c(C4CCN(S(=O)(=O)c5cc(C)ccc5C)CC4)nc32)cc1	none (no result: b-catenin transl, Ba/F3 V617F tox, MT stabilize HCS, BaF3 tox)
O=C(Nc1ccccc1)C1CC(=O)N(c2ccc3c4c(cccc24)CC3)C1 (centres undefined)	none
CCOc1ccc(CNC(=O)C2CCCN(S(=O)(=O)N3CC(C)CC(C)C3)C2)cc1OC (centres undefined)	none (no result: b-catenin transl, Ba/F3 V617F tox, MT stabilize HCS, BaF3 tox)
